Source: ChEMBL document CHEMBL1140930 (J Med Chem, 2009)

Assays:
[1] = system: K562; experiment: Antiproliferative activity against human K562 cells after 48 hrs; format: functional, cell-based; settings: K562, 48 h
Outline: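 K562 cells (RPMI 1640, 10% FBS, 37 °C, 5% CO2) plated at 2 × 10⁵ cells/mL. Compounds dissolved in DMSO/methanol 1:1, vehicle 0.5%. Cells counted in a Neubauer chamber after 48 h and expressed as % of untreated control. Triplicate wells, three experiments. IC50 from nonlinear regression.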

[2] = target: Tubulin (Sus scrofa, UniProt P02554+P02550); experiment: Inhibition of pig brain tubulin polymerization after 30 mins by turbidimetric assay
Outline: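 Microtubule protein from porcine brain (80–90% tubulin, 10–20% MAPs), purified by two disassembly/reassembly cycles. Assay buffer: 20 mM PIPES pH 6.8, 80 mM NaCl, 0.5 mM MgCl2, 1 mM EGTA, 1 mM DTT. Protein at 1.2 mg/mL with 0.6 mM GTP final, 1% DMSO final, 37 °C.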

[3] = system: SF-268; experiment: Antiproliferative activity against human SF268 cells by XTT assay; format: functional, cell-based
Outline: (§1)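 XTT metabolic read-out. Cells seeded at 1 × 10³–8 × 10⁴ cells/well for logarithmic growth and exposed to graded concentrations for 48 h. At least two replicates. IC50 from nonlinear regression of dose-response curves. LT12/MDR: rat LT12 with ectopic human MDR-1. L1210/VCR: MDR-1 expressing, MRP-1 negative.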

[4] = system: NCI-H460; experiment: Antiproliferative activity against human NCI-H460 cells by XTT assay; format: functional, cell-based; outline: as §1
[5] = system: RKO; experiment: Antiproliferative activity against human RKO cells by XTT assay; format: functional, cell-based
Outline: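 RKO colon cells with ecdysone-inducible p27Kip1. Day 1: plated with or without 3 µM ponasterone A for 24 h, giving G1 arrest when induced (2 × 10⁴ cells/well induced; 6 × 10³ not induced). Day 2: compound added (DMSO control) for 48 h at 37 °C, then standard XTT. At least duplicate. IC50 by nonlinear regression.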

[6] = Antiproliferative activity against human KB/HeLa cells by XTT assay; format: functional, cell-based; outline: as §1
[7] = system: SK-OV-3; experiment: Antiproliferative activity against human SKOV3 cells by XTT assay; format: functional, cell-based
Outline: (§2)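 XTT metabolic-activity read-out of proliferation. Cells were seeded at 1 × 10³-8 × 10⁴ cells/well for logarithmic growth and exposed to a range of compound concentrations for 48 h. IC50 came from nonlinear regression of dose-response curves, with at least two replicates. The P388/Adr subline was doxorubicin-selected with elevated MDR-1.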

[8] = system: RKO; experiment: Antiproliferative activity against human RKO cells containing ecdysone-inducible expression vector of p27kipl by XTT assay; format: functional, cell-based
Outline: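 RKO cells carried an ecdysone-inducible p27Kip1 vector and were tested with and without induction. On day 1 they were plated with or without 3 µM ponasterone A, which gives G1 arrest, at 2 × 10⁴ cells/well induced or 6 × 10³ not induced, then held 24 h at 37 °C. Compound was then added for 48 h at 37 °C, followed by a standard XTT assay. IC50 came from nonlinear regression, n ≥ 2.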

[9] = Antiproliferative activity against rat LT12 cells ectopic expression of human MDR1 after 48 hrs by XTT assay; format: functional, cell-based; settings: LT12, 48 h; outline: as §1
[10] = Antiproliferative activity against rat LT12 cells after 48 hrs by XTT assay; format: functional, cell-based; settings: LT12, 48 h; outline: as §2
[11] = system: L1210; experiment: Antiproliferative activity against vincristine-resistance MRP1 negative mouse L1210 cells expressing human MDR1 after 48 hrs by XTT assay; format: functional, cell-based; settings: L1210, 48 h; outline: as §1

| IC50 [1] | IC50 [2] | SMILES | also measured |
| --- | --- | --- | --- |
|  | 0.9 µM | COc1ccc(C(=O)C=C2c3ccccc3C(=O)c3ccccc32)c(OC)c1 |  |
| > 30 µM | > 10 µM | COc1ccc(C(=O)C=C2c3ccccc3C(=O)c3ccccc32)c(O)c1OC |  |
| 1.9 µM | 10 µM | COc1ccccc1OC(=O)C=C1c2ccccc2C(=O)c2ccccc21 |  |
| 5.21 µM | 10 µM | O=C(C=C1c2ccccc2C(=O)c2ccccc21)c1cccs1 |  |
| 3.43 µM | 0.9 µM | O=C(C=C1c2ccccc2C(=O)c2ccccc21)c1ccc(O)cc1 |  |
| 0.69 µM | 2.3 µM | COc1csc(C(=O)C=C2c3ccccc3C(=O)c3ccccc32)c1 |  |
| 2.6 µM | 3.3 µM | COc1cccc(C(=O)C=C2c3ccccc3C(=O)c3ccccc32)c1 |  |
| 6 µM |  | COC(=O)C=C1c2ccccc2C(=O)c2ccccc21 |  |
| 0.64 µM | 1.1 µM | Cc1ccc(C(=O)C=C2c3ccccc3C(=O)c3ccccc32)cc1 |  |
| 1.64 µM | 10 µM | COc1cccc(OC)c1OC(=O)C=C1c2ccccc2C(=O)c2ccccc21 |  |
| 3.6 µM | 5 µM | O=C(C=C1c2ccccc2C(=O)c2ccccc21)c1ccccc1 |  |

The next lines start with the compound.

| SMILES | IC50 [1] | IC50 [2] | also measured |
| --- | --- | --- | --- |
| O=C1c2ccccc2C(C(O)C(=O)c2ccccc2)c2ccccc21 (centres undefined) | 27 µM | > 10 µM |  |
| COc1ccc(C(=O)C=C2c3ccccc3C(=O)c3ccccc32)c(OC)c1OC | 11 µM | > 10 µM |  |
| COc1cc(C(=O)C=C2c3ccccc3C(=O)c3ccccc32)cc(OC)c1OC | 0.7 µM | 3.7 µM |  |
| COc1ccc(C(=O)COc2c3ccccc3cc3ccccc23)cc1 | 10 µM |  |  |
| COc1ccc(C(=O)C(O)C2c3ccccc3C(=O)c3ccccc32)cc1 (centres undefined) | 18 µM | > 10 µM |  |
| O=C(C=C1c2ccccc2C(=O)c2ccccc21)c1ccc(O)c(O)c1 | 0.16 µM | 2.6 µM | IC50 [3]: 0.22 µM; IC50 [4]: 0.43 µM; IC50 [5]: 0.24 µM; IC50 [6]: 0.27 µM; IC50 [7]: 0.16 µM; IC50 [8]: > 9 µM |
| COc1ccc(C(=O)C=C2c3ccccc3C(O)c3ccccc32)cc1 (centres undefined) | 0.21 µM | 1.2 µM |  |
| COc1cc(C(=O)C(O)C2c3ccccc3C(=O)c3ccccc32)cc(OC)c1OC (centres undefined) | 21 µM | > 10 µM |  |
| CC[C@]1(O)C[C@@H]2CN(CCc3c([nH]c4ccccc34)[C@@](C(=O)OC)(c3cc4c(cc3OC)N(C)[C@H]3[C@@](O)(C(N)=O)[C@H](O)[C@]5(CC)C=CCN6CC[C@]43[C@@H]65)C2)C1 [VINDESINE] |  |  | IC50 [9]: 0.26 µM; IC50 [10]: 0.2 µM; IC50 [11]: > 5 µM |
